Measurements reported in ChEMBL document CHEMBL3603733, “Synthesis and biological evaluation of (3',5'-dichloro-2,6-dihydroxy-biphenyl-4-yl)-aryl/alkyl-methanone selective CB2 inverse agonist” (Bioorg Med Chem, 2015).
Active and inactive are the calls of the source. The rule behind the calls is not given here.

How the values were obtained:
Cannabinoid receptor 2 [1] = target: T1, Cannabinoid receptor 2 (Homo sapiens, UniProt P34972); experiment: Inverse agonist activity at CB2 receptor (unknown origin) expressed in HEK cells assessed as increase in cAMP production at 5 x 10^-6 to 5 x 10^-10 M measured at 50 mins by ACTOne dye-based fluorescence assay in presence of forskolin and Ro 20-1724 relative to control; assay type: functional, cell-based; conditions: HEK293
Summary of the method: (§1)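 HEK-CNG+CB1 or HEK-CNG+CB2 cells, plus parental HEK-CNG, were plated at 50,000 cells/well in DMEM with 10% FBS the day before. Membrane potential dye was loaded for 1 h in the dark at room temperature. Ligands were added at 5x10⁻⁶ to 5x10⁻¹⁰ final, with 25 µM Ro 20-1724 and 800 nM forskolin, in DPBS with 2.5% DMSO. Fluorescence (Ex 540, Em 590 nm) was read at 50 min. At least six biological replicates were run, with non-linear fitting.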

Cannabinoid receptor 2 [2] = target: T1, Cannabinoid receptor 2; experiment: Non-competitive antagonist activity at CB2 receptor (unknown origin) expressed in HEK cells incubated in dark condition for 30 mins prior to CP55940 addition measured at 50 mins by Schild plot analysis; assay type: cell-based; conditions: HEK293
Summary of the method: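 HEK-CNG+CB2 cells were loaded with membrane potential dye. After 30 min, antagonist in DPBS with 2.5% DMSO was added and incubated 30 more min in the dark at room temperature. CP 55,940 was then added with 25 µM Ro 20-1724 and 800 nM forskolin (final). Fluorescence was read at 50 min.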

Cannabinoid receptor 2 [3] = target: T1, Cannabinoid receptor 2; experiment: Displacement of [3H]-CP55940 from CB2 receptor (unknown origin) expressed in HEK-CNG cell membranes after 90 mins by liquid scintillation counting analysis
Cannabinoid receptor 1 [4] = target: T2, Cannabinoid receptor 1 (Homo sapiens, UniProt P21554); experiment: Displacement of [3H]-CP55940 from CB1 receptor (unknown origin) expressed in HEK-CNG cell membranes after 90 mins by liquid scintillation counting analysis
Cannabinoid receptor 2 [5] = target: T1, Cannabinoid receptor 2; experiment: Inverse agonist activity at CB2 receptor (unknown origin) expressed in HEK cells assessed as increase in cAMP production measured at 50 mins by ACTOne dye-based fluorescence assay in presence of forskolin and Ro 20-1724; assay type: functional, cell-based, HEK293
Summary of the method: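 HEK-CNG+CB1 or HEK-CNG+CB2 cells, plus parental HEK-CNG, were plated at 50,000 cells/well in DMEM with 10% FBS the day before. Membrane potential dye was loaded for 1 h in the dark at room temperature. At least six biological replicates were run, with non-linear fitting.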

Cannabinoid receptor 1 [6] = target: T2, Cannabinoid receptor 1; experiment: Inverse agonist activity at CB1 receptor (unknown origin) expressed in HEK cells assessed as increase in cAMP production measured at 50 mins by ACTOne dye-based fluorescence assay in presence of forskolin and Ro 20-1724; assay type: functional, cell-based, HEK293; summary of the method: as §1
Homo sapiens = organism: Homo sapiens; experiment: Selectivity ratio of Ki for CB1 receptor (unknown origin) to Ki for CB2 receptor (unknown origin)
Cannabinoid receptor 1 [7] = target: T2, Cannabinoid receptor 1; experiment: Inverse agonist activity at CB1 receptor (unknown origin) expressed in HEK cells assessed as increase in cAMP production at 5 x 10^-6 to 5 x 10^-10 M measured at 50 mins by ACTOne dye-based fluorescence assay in presence of forskolin and Ro 20-1724 relative to control; assay type: functional, cell-based; conditions: HEK293; summary of the method: as §1

T2 sequence (P21554 whole entry): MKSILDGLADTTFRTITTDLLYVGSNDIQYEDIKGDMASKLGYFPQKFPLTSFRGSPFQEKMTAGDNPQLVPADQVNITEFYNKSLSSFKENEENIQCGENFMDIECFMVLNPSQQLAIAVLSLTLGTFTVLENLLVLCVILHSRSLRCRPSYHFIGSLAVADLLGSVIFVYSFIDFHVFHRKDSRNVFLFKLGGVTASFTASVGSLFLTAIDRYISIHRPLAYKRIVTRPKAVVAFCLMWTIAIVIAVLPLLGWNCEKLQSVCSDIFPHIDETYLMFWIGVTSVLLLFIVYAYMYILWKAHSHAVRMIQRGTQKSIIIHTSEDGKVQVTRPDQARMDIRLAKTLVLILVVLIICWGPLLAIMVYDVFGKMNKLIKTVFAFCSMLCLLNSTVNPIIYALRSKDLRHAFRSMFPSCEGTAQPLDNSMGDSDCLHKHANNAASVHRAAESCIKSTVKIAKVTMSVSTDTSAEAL
T1 sequence (P34972 whole entry): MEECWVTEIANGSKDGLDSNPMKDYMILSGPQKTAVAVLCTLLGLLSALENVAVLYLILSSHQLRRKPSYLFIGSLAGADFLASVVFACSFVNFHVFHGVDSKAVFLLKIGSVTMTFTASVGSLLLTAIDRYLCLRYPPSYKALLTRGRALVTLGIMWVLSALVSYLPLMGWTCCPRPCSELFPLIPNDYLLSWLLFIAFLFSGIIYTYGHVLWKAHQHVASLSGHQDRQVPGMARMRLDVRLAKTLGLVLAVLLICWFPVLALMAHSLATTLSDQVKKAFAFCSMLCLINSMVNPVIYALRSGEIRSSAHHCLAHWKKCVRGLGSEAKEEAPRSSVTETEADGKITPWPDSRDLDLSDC

Structure (SMILES) | Efficacy (Cannabinoid receptor 2 [1]) | inhibition (Cannabinoid receptor 2 [2]) | Ki (Cannabinoid receptor 2 [3]) [µM] | Ki (Cannabinoid receptor 1 [4]) [µM] | EC50 (Cannabinoid receptor 2 [5]; read-out: EC50) [µM] | EC50 (Cannabinoid receptor 1 [6]; hek293) | Ratio Ki (Homo sapiens) | Efficacy (Cannabinoid receptor 1 [7]) | EC50 (Cannabinoid receptor 2 [5]; hek293) | EC50 (Cannabinoid receptor 1 [6]; read-out: EC50) [µM]
CCc1ccc(C(=O)c2cc(O)c(-c3cc(Cl)cc(Cl)c3)c(O)c2)cc1 | 52.2% | Active | 0.0376 | 1.14 | 0.0295 | Not Active | – | – | – | –
CCCCc1ccc(C(=O)c2cc(O)c(-c3cc(Cl)cc(Cl)c3)c(O)c2)cc1 | 176% | Active | 0.464 | > 10 | 0.254 | Not Active | > 21.5 | inactive | – | –
COc1cc(C(=O)c2ccc(Cl)cc2)cc(OC)c1-c1cc(Cl)cc(Cl)c1 | – | – | > 10 | > 10 | – | Not Active | – | – | Not Active | –
O=C(c1ccc(Cl)cc1)c1cc(O)c(-c2cc(Cl)cc(Cl)c2)c(O)c1 | 119% | – | 0.121 | 4.65 | 0.0897 | – | 38.5 | 169% | – | 3.28
Cc1ccc(Cn2nc(C(=O)NC3C4(C)CCC(C4)C3(C)C)cc2-c2ccc(Cl)c(C)c2)cc1 (configuration not stated) [SR-144528] | 80.8% | – | – | – | – | Not Active | – | inactive | – | –
O=C(c1cc(O)c(-c2cc(Cl)cc(Cl)c2)c(O)c1)C1CCCCC1 | inactive | – | 1.59 | 0.299 | 2.54 | – | 0.19 | inactive | – | > 5
CC(C)c1ccc(C(=O)c2cc(O)c(-c3cc(Cl)cc(Cl)c3)c(O)c2)cc1 | 56% | – | 0.161 | 3.33 | 0.182 | Not Active | – | – | – | –
Cc1ccc(C(=O)c2cc(O)c(-c3cc(Cl)cc(Cl)c3)c(O)c2)cc1 | 230% | – | 0.258 | 9.43 | 0.118 | Not Active | 36.6 | inactive | – | –
CCCCc1ccc(C(=O)c2cc(O)c(-c3cc(Cl)cc(Cl)c3)c(OC)c2)cc1 | 108% | – | > 10 | > 10 | > 5 | Not Active | – | – | – | –
CCCc1ccc(C(=O)c2cc(O)c(-c3cc(Cl)cc(Cl)c3)c(O)c2)cc1 | 50% | – | 0.0599 | > 10 | 0.0288 | Not Active | – | – | – | –
COc1cc(C(=O)c2ccc(C)cc2)cc(OC)c1-c1cc(Cl)cc(Cl)c1 | inactive | – | > 10 | > 10 | – | Not Active | – | inactive | Not Active | –
O=C(c1cccc(C(F)(F)F)c1)c1cc(O)c(-c2cc(Cl)cc(Cl)c2)c(O)c1 | – | – | > 10 | 4.13 | – | Not Active | – | – | Not Active | –
CC(C)(C)c1ccc(C(=O)c2cc(O)c(-c3cc(Cl)cc(Cl)c3)c(O)c2)cc1 | 275% | – | 3.17 | 2.53 | 3.97 | Not Active | – | – | – | –
CCc1cccc(C(=O)c2cc(O)c(-c3cc(Cl)cc(Cl)c3)c(O)c2)c1 | 184% | – | 1.72 | > 10 | > 5 | Not Active | > 5.82 | inactive | – | –
CCCCc1ccc(C(=O)c2cc(OC)c(-c3cc(Cl)cc(Cl)c3)c(OC)c2)cc1 | inactive | – | > 10 | > 10 | – | Not Active | – | inactive | Not Active | –
COc1cc(C(=O)c2ccc(Cl)cc2)cc(O)c1-c1cc(Cl)cc(Cl)c1 | 97.5% | – | > 10 | > 10 | > 5 | – | – | 71.3% | – | 2.88
CCCCCCC(=O)c1cc(O)c(-c2cc(Cl)cc(Cl)c2)c(O)c1 | – | – | > 10 | > 10 | – | Not Active | – | – | Not Active | –
COc1cc(C(=O)c2ccc(C)cc2)cc(O)c1-c1cc(Cl)cc(Cl)c1 | 129% | – | > 10 | > 10 | > 5 | Not Active | – | – | – | –
Cc1cc(C)cc(C(=O)c2cc(O)c(-c3cc(Cl)cc(Cl)c3)c(O)c2)c1 | inactive | – | > 10 | > 10 | – | Not Active | – | inactive | Not Active | –
O=C(c1ccccc1)c1cc(O)c(-c2cc(Cl)cc(Cl)c2)c(O)c1 | 54.8% | Active | – | – | – | Not Active | 39.4 | inactive | – | –
O=C(c1ccc(O)cc1)c1cc(O)c(-c2cc(Cl)cc(Cl)c2)c(O)c1 | 75.6% | – | > 10 | > 10 | > 5 | Not Active | – | inactive | – | –
Cc1cccc(C(=O)c2cc(O)c(-c3cc(Cl)cc(Cl)c3)c(O)c2)c1 | – | – | 2.62 | > 10 | – | Not Active | – | – | Not Active | –
O=C(c1ccc(C(F)(F)F)cc1)c1cc(O)c(-c2cc(Cl)cc(Cl)c2)c(O)c1 | 49.7% | – | > 10 | > 10 | > 5 | – | – | 37% | – | > 5
